ChEMBL document CHEMBL1152599, “Synthesis and in vitro activities of new anticancer duplex drugs linking 2'-deoxy-5-fluorouridine (5-FdU) with 3'-C-ethynylcytidine (ECyd) via a phosphodiester bonding” (2009)

Tests used:
Format in all cases: functional
HL-60 = experiment: Anticancer activity against human HL-60(TB) cells after 48 hrs by sulforhodamine B assay; conditions: HL-60, 48 h
Outline: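 NCI 60-cell-line anticancer screen. Drugs tested at a minimum of five concentrations at 10-fold dilutions with 48 h exposure. Cell growth estimated by sulforhodamine B protein assay. GI50 is log10 of the molar concentration giving 50% growth inhibition, read from the screening data sheet, dose-response curves and mean graphs.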

UACC-257 = experiment: Anticancer activity against human UACC257 cells after 48 hrs by sulforhodamine B assay; conditions: UACC-257, 48 h
Outline: (§1)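 Tested in the NCI 60-human-tumour-cell-line screen. Compounds were applied at a minimum of five concentrations in 10-fold dilutions with 48 h exposure. Cell growth was estimated by sulforhodamine B protein staining. GI50 (log10 of molar concentration giving 50% growth inhibition) and TGI were read from the data sheets, dose-response curves and mean graphs. Some cell lines were screened twice.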

HCT-116 = experiment: Anticancer activity against human HCT116 cells after 48 hrs by sulforhodamine B assay; conditions: HCT-116, 48 h
Outline: (§2)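 NCI 60-cell-line anticancer screen. Each compound is tested at a minimum of five concentrations in 10-fold dilutions with 48 h drug exposure. Cell viability/growth is estimated by sulforhodamine B protein staining. GI50 is the log10 molar concentration giving 50% growth inhibition, read from the dose-response curves and mean graphs of the NCI data screening report. TGI was taken from double screens.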

SF-295 = experiment: Anticancer activity against human SF295 cells after 48 hrs by sulforhodamine B assay; conditions: SF-295, 48 h; outline: as §2
[1] = Anticancer activity against human […] cells after 48 hrs by sulforhodamine B assay; outline: as §2
OVCAR-5 = experiment: Anticancer activity against human OVCAR5 cells after 48 hrs by sulforhodamine B assay; conditions: OVCAR-5, 48 h; outline: as §2
OVCAR-8 = experiment: Anticancer activity against human OVCAR8 cells after 48 hrs by sulforhodamine B assay; conditions: OVCAR-8, 48 h; outline: as §2
SN12C = experiment: Anticancer activity against human SN12C cells after 48 hrs by sulforhodamine B assay; outline: as §2
NCI-H23 = experiment: Anticancer activity against human NCI-H23 cells after 48 hrs by sulforhodamine B assay; conditions: NCI-H23, 48 h; outline: as §2
IGROV-1 = experiment: Anticancer activity against human IGROV1 cells after 48 hrs by sulforhodamine B assay; conditions: IGROV-1, 48 h; outline: as §2
786-0 = experiment: Anticancer activity against human 786-0 cells after 48 hrs by sulforhodamine B assay; conditions: 786-0, 48 h; outline: as §2
MCF7 = experiment: Anticancer activity against human MCF7 cells after 48 hrs by sulforhodamine B assay; conditions: MCF7, 48 h; outline: as §2
U-251 = experiment: Anticancer activity against human U251 cells after 48 hrs by sulforhodamine B assay; conditions: U-251, 48 h; outline: as §1
SR = experiment: Anticancer activity against human SR cells after 48 hrs by sulforhodamine B assay; outline: as §1
NCI-H522 = experiment: Anticancer activity against human NCI-H522 cells after 48 hrs by sulforhodamine B assay; conditions: NCI-H522, 48 h; outline: as §2
[2] = Anticancer activity against human Hs 578T cells after 48 hrs by sulforhodamine B assay; outline: as §2
PC-3 = experiment: Anticancer activity against human PC3 cells after 48 hrs by sulforhodamine B assay; conditions: PC-3, 48 h; outline: as §2
BT-549 = experiment: Anticancer activity against human BT549 cells after 48 hrs by sulforhodamine B assay; conditions: BT-549, 48 h; outline: as §2
M14 = experiment: Anticancer activity against human M14 cells after 48 hrs by sulforhodamine B assay; conditions: M14, 48 h; outline: as §2
TK-10 = experiment: Anticancer activity against human TK10 cells after 48 hrs by sulforhodamine B assay; conditions: TK-10, 48 h; outline: as §1
COLO 205 = experiment: Anticancer activity against human COLO205 cells after 48 hrs by sulforhodamine B assay; conditions: COLO 205, 48 h; outline: as §2
HOP-92 = experiment: Anticancer activity against human HOP92 cells after 48 hrs by sulforhodamine B assay; conditions: HOP-92, 48 h; outline: as §2
EKVX = experiment: Anticancer activity against human EKVX cells after 48 hrs by sulforhodamine B assay; outline: as §2
MDA-MB-435 = experiment: Anticancer activity against human MDA-MB-435 cells after 48 hrs by sulforhodamine B assay; conditions: MDA-MB-435, 48 h; outline: as §2
SW-620 = experiment: Anticancer activity against human SW620 cells after 48 hrs by sulforhodamine B assay; conditions: SW-620, 48 h; outline: as §1
DU-145 = experiment: Anticancer activity against human DU145 cells after 48 hrs by sulforhodamine B assay; conditions: DU-145, 48 h; outline: as §2
HCT-15 = experiment: Anticancer activity against human HCT15 cells after 48 hrs by sulforhodamine B assay; conditions: HCT-15, 48 h; outline: as §2
NCI-H322M = experiment: Anticancer activity against human NCI-H322M cells after 48 hrs by sulforhodamine B assay; outline: as §2
NCI-H460 = experiment: Anticancer activity against human NCI-H460 cells after 48 hrs by sulforhodamine B assay; conditions: NCI-H460, 48 h; outline: as §2
UO-31 = experiment: Anticancer activity against human UO31 cells after 48 hrs by sulforhodamine B assay; conditions: UO-31, 48 h; outline: as §1
MDA-MB-231 = experiment: Anticancer activity against human MDA-MB-231 cells after 48 hrs by sulforhodamine B assay; conditions: MDA-MB-231, 48 h; outline: as §2
CCRF-CEM = experiment: Anticancer activity against human CCRF-CEM cells after 48 hrs by sulforhodamine B assay; outline: as §2
OVCAR-4 = experiment: Anticancer activity against human OVCAR4 cells after 48 hrs by sulforhodamine B assay; conditions: OVCAR-4, 48 h; outline: as §2
SK-MEL-28 = experiment: Anticancer activity against human SK-MEL-28 cells after 48 hrs by sulforhodamine B assay; conditions: SK-MEL-28, 48 h; outline: as §2
SNB-19 = experiment: Anticancer activity against human SNB19 cells after 48 hrs by sulforhodamine B assay; conditions: SNB-19, 48 h; outline: as §2
HCC 2998 = experiment: Anticancer activity against human HCC2998 cells after 48 hrs by sulforhodamine B assay; conditions: HCC 2998, 48 h; outline: as §2
RXF 393 = experiment: Anticancer activity against human RXF393 cells after 48 hrs by sulforhodamine B assay; conditions: RXF 393, 48 h; outline: as §2
HT-29 = experiment: Anticancer activity against human HT-29 cells after 48 hrs by sulforhodamine B assay; conditions: HT-29, 48 h; outline: as §2
UACC-62 = experiment: Anticancer activity against human UACC62 cells after 48 hrs by sulforhodamine B assay; conditions: UACC-62, 48 h; outline: as §1
SK-MEL-2 = experiment: Anticancer activity against human SK-MEL-2 cells after 48 hrs by sulforhodamine B assay; conditions: SK-MEL-2, 48 h; outline: as §2
A498 = experiment: Anticancer activity against human A498 cells after 48 hrs by sulforhodamine B assay; conditions: A498, 48 h; outline: as §2
MDA-N = experiment: Anticancer activity against human MDA-N cells after 48 hrs by sulforhodamine B assay; outline: as §2
SK-MEL-5 = experiment: Anticancer activity against human SK-MEL-5 cells after 48 hrs by sulforhodamine B assay; conditions: SK-MEL-5, 48 h; outline: as §2
SK-OV-3 = experiment: Anticancer activity against human SKOV3 cells after 48 hrs by sulforhodamine B assay; conditions: SK-OV-3, 48 h; outline: as §2
NCI-H226 = experiment: Anticancer activity against human NCI-H226 cells after 48 hrs by sulforhodamine B assay; conditions: NCI-H226, 48 h; outline: as §2
MOLT-4 = experiment: Anticancer activity against human MOLT4 cells after 48 hrs by sulforhodamine B assay; conditions: MOLT-4, 48 h; outline: as §2
K562 = experiment: Anticancer activity against human K562 cells after 48 hrs by sulforhodamine B assay; conditions: K562, 48 h; outline: as §2
ACHN = experiment: Anticancer activity against human ACHN cells after 48 hrs by sulforhodamine B assay; outline: as §2
HOP-62 = experiment: Anticancer activity against human HOP62 cells after 48 hrs by sulforhodamine B assay; conditions: HOP-62, 48 h; outline: as §2
Malme-3M = experiment: Anticancer activity against human MALME-3M cells after 48 hrs by sulforhodamine B assay; outline: as §2
SF-268 = experiment: Anticancer activity against human SF268 cells after 48 hrs by sulforhodamine B assay; conditions: SF-268, 48 h; outline: as §2
KM12 = experiment: Anticancer activity against human KM12 cells after 48 hrs by sulforhodamine B assay; conditions: KM12, 48 h; outline: as §2
A549 = experiment: Anticancer activity against human A549 cells after 48 hrs by sulforhodamine B assay; conditions: A549, 48 h; outline: as §2
SNB-75 = experiment: Anticancer activity against human SNB75 cells after 48 hrs by sulforhodamine B assay; conditions: SNB-75, 48 h; outline: as §1
CAKI-1 = experiment: Anticancer activity against human Caki1 cells after 48 hrs by sulforhodamine B assay; conditions: CAKI-1, 48 h; outline: as §2
LOX IMVI = experiment: Anticancer activity against human LOXIMVI cells after 48 hrs by sulforhodamine B assay; outline: as §2
NCI/ADR-RES = experiment: Anticancer activity against human NCI/ADR-RES cells after 48 hrs by sulforhodamine B assay; outline: as §2
OVCAR-3 = experiment: Anticancer activity against human OVCAR-3 cells after 48 hrs by sulforhodamine B assay; conditions: OVCAR-3, 48 h; outline: as §2
SF-539 = experiment: Anticancer activity against human SF539 cells after 48 hrs by sulforhodamine B assay; conditions: SF-539, 48 h; outline: as §2
T47D = experiment: Anticancer activity against human T47D cells after 48 hrs by sulforhodamine B assay; outline: as §1

Measured: GI50

O=c1[nH]c(=O)n([C@H]2C[C@H](O)[C@@H](CO)O2)cc1F [FLOXURIDINE]
3160 nM: UACC-257 | MDA-MB-435
200 nM: HL-60 | SN12C | SK-MEL-5 | SNB-75
2510 nM: IGROV-1 | NCI-H522 | HT-29 | OVCAR-3
3980 nM: [2] | MDA-MB-231 | RXF 393
5010 nM: TK-10
7940 nM: Malme-3M
1000 nM: BT-549
501 nM: NCI-H23 | NCI-H322M
1 nM: HCC 2998
31.6 nM: ACHN | CAKI-1
6.31 nM: MCF7 | CCRF-CEM
12.6 nM: SR | SF-268 | A549
39.8 nM: SF-295 | UACC-62 | MOLT-4
794 nM: [1] | HOP-92 | K562
126 nM: HCT-116 | OVCAR-8 | U-251 | UO-31
1260 nM: A498 | MDA-N | NCI/ADR-RES | T47D
1580 nM: COLO 205
316 nM: PC-3
158 nM: M14
6310 nM: OVCAR-5 | KM12
2000 nM: HCT-15 | SK-MEL-28 | SNB-19 | SK-OV-3
251 nM: DU-145
25.1 nM: HOP-62 | LOX IMVI
2 nM: NCI-H460
100 nM: 786-0
3.98 nM: SF-539
10000 nM: all other assays above

C#C[C@@]1(O)[C@@H](CO)O[C@@H](n2ccc(N)nc2=O)[C@@H]1O [TAS-106]
39.8 nM: BT-549 | M14 | MDA-MB-231 | SF-539
15.8 nM: TK-10 | NCI-H226 | Malme-3M | SF-268 | SNB-75
158 nM: OVCAR-4
25.1 nM: RXF 393
63.1 nM: HOP-92 | EKVX | SNB-19
10 nM: SK-MEL-5
19.9 nM: U-251 | NCI-H322M
12.6 nM: IGROV-1 | [2] | SK-MEL-2 | MDA-N
50.1 nM: OVCAR-5 | SK-MEL-28
31.6 nM: NCI-H23 | PC-3 | UACC-62
79.4 nM: UACC-257 | SK-OV-3 | OVCAR-3
< 10 nM: all other assays above
